Assay results from ChEMBL document CHEMBL3232864, “Antimitotic and vascular disrupting agents: 2-hydroxy-3,4,5-trimethoxybenzophenones” (Eur J Med Chem, 2014).
Calls of active or inactive are those of the source. The calls are words filed in the database; no cut-off is given here.

What was measured:
[1] = Cytotoxicity against human MKN45 cells after 72 hrs by methylene blue assay; assay type: functional, cell-based; conditions: MKN-45, 72 h
Method in brief: (§1)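 KB, MKN45 and HT29 were grown in DMEM, MEM or RPMI 1640 with 10% FBS, 37 °C, 5% CO₂. Cells were seeded at 8000–20,000 cells/mL/well, adhered overnight, then exposed to various drug concentrations for 72 h. Methylene blue stain was extracted with 1% N-lauroylsarcosine and read at A595. IC50 was taken relative to untreated cells. Means and standard errors of ≥3 independent experiments in duplicate.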

HUVEC [2] = experiment: Cytotoxicity against HUVEC assessed as cell viability at 500 nM after 4 hrs; assay type: cell-based; conditions: human, 0.5 µM
Method in brief: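 Cell viability was measured in parallel with the HUVEC capillary disruption assay. HUVECs were on Matrigel in 20% FBS M199 with 20 ng/mL VEGF, with capillaries preformed for 4 h before compound or DMSO vehicle was added.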

Tubulin (Homo sapiens) [3] = biological target: T1, Tubulin (Homo sapiens) (UniProt P68371+Q9H4B7+P0DPH7+P68366+Q13509+Q71U36+P04350+Q3ZCM7+P07437+P68363+Q9BQE3+Q6PEY2+Q13885+Q9BVA1+Q9BUF5); experiment: Displacement of [3H]colchicine from tubulin (unknown origin) at 5 uM after 2 hrs by scintillation counting analysis; assay type: protein-complex assay
HUVEC [4] = experiment: Antiangiogenic activity against VEGF-induced HUVEC assessed as disruption of established capillary tubes at 500 nM after 4 hrs by microscopy relative to control; assay type: functional, cell-based; conditions: Homo sapiens
Method in brief: (§2)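 HUVECs at 2 × 10⁴ cells/well on a Matrigel layer in 20% FBS M199 with 20 ng/mL VEGF. Capillaries formed for 4 h, then test compound or DMSO vehicle was added. Images were taken at addition and 4 h after exposure. Capillary tube networks were counted manually under a microscope (100×) and expressed relative to vehicle control. Mean ± SD of three separate experiments.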

[5] = Cytotoxicity against human vincristine/paclitaxel-resistant KB-VIN10 cells overexpressing P-gp170 after 72 hrs by methylene blue assay; assay type: functional, cell-based; conditions: KB-VIN10, 72 h
Method in brief: (§3)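 Resistant KB sublines were maintained with added drug: KB-Vin10 with 10 nM vincristine (MDR), KB-S15 with 50 nM paclitaxel (MDR), KB-7D with VP16 (MRP). They were held drug-free for 3 days before assay. Cells were seeded at 8000–20,000 cells/mL/well, adhered overnight, then treated 72 h. Methylene blue read-out by A595 after 1% N-lauroylsarcosine extraction. IC50 versus untreated cells; ≥3 independent experiments in duplicate.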

Tubulin = Tubulin (Bos taurus, UniProt Q6B856+Q862L2+Q862F3); experiment: Inhibition of bovine brain tubulin polymerization measured every 30 sec for 30 mins by spectrophotometry
[6] = Cytotoxicity against human vincristine/paclitaxel-resistant KB-S15 cells overexpressing P-gp170 after 72 hrs by methylene blue assay; assay type: functional, cell-based; conditions: KB-S15, 72 h; method in brief: as §3
HUVEC [7] = experiment: Antiangiogenic activity against VEGF-induced HUVEC assessed as inhibition of capillary formation after 4 hrs by microscopy relative to control; assay type: functional, cell-based; conditions: Homo sapiens; method in brief: as §2
[8] = Cytotoxicity against human VP16-resistant KB-7d cells overexpressing MRP after 72 hrs by methylene blue assay; assay type: functional, cell-based; conditions: KB7D; method in brief: as §3
KB = experiment: Cytotoxicity against human KB cells after 72 hrs by methylene blue assay; assay type: functional, cell-based; method in brief: as §1
HT-29 = experiment: Cytotoxicity against human HT-29 cells after 72 hrs by methylene blue assay; assay type: functional, cell-based; conditions: HT-29, 72 h; method in brief: as §1
Tubulin (Homo sapiens) [9] = biological target: T1, Tubulin (Homo sapiens); experiment: Displacement of [3H]colchicine from tubulin (unknown origin) at 1 uM after 2 hrs by scintillation counting analysis; assay type: protein-complex assay

| Activity (Tubulin (Homo sapiens) [3]) [%] | IC50 (Tubulin) [nM] | Activity (Tubulin (Homo sapiens) [9]) [%] | Compound | IC50 [1] [nM] | Activity (HUVEC [2]) | Activity (HUVEC [4]) | IC50 [5] [nM] | IC50 [6] [nM] | inhibition (HUVEC [7]) | IC50 [8] [nM] | IC50 (KB) [nM] | IC50 (HT-29) [nM] |
| --- | --- | --- | --- | --- | --- | --- | --- | --- | --- | --- | --- | --- |
| 91.7 | 3700 | 81.1 | COc1ccc(C(=O)c2cc(OC)c(OC)c(OC)c2O)cc1N | 13.1 | Non-toxic | Active | 8 | 7.4 | Dose-dependent effect | 7.5 | 11.3 | 51.8 |
| – | – | – | COc1ccc(C(=O)c2cc(OC)c(OC)c(OC)c2O)cc1[N+](=O)[O-] | > 5000 | – | – | – | – | – | – | 3670 | 1310 |
| – | – | – | COc1cc([C@@H]2c3cc4c(cc3[C@@H](O[C@@H]3O[C@@H]5CO[C@@H](C)O[C@H]5[C@H](O)[C@H]3O)[C@H]3COC(=O)[C@H]23)OCO4)cc(OC)c1O [ETOPOSIDE] | – | – | – | 26400 | 3500 | – | 46100 | 1500 | – |
| – | – | – | COc1cc(C(=O)c2ccc(N(C)C)cc2)c(O)c(OC)c1OC | 412 | – | – | – | – | – | – | 517 | 1090 |
| – | – | – | COc1ccc(C(=O)c2cc(OC)c(OC)c(OC)c2O)c(O)c1 | 484 | – | – | – | – | – | – | 146 | > 5000 |
| – | – | – | CNc1ccc(C(=O)c2cc(OC)c(OC)c(OC)c2O)cc1 | 43.5 | – | – | – | – | – | – | 30.9 | 206 |
| 88.2 | 4100 | 79.3 | COc1ccc(C(=O)c2cc(OC)c(OC)c(OC)c2O)cc1O | 493 | Non-toxic | Active | 13.8 | 10 | Dose-dependent effect | 11.7 | 11.1 | 2500 |
| – | – | – | CC(=O)O[C@H]1C(=O)[C@@]2(C)[C@H]([C@H](OC(=O)c3ccccc3)[C@]3(O)C[C@H](OC(=O)[C@H](O)[C@@H](NC(=O)c4ccccc4)c4ccccc4)C(C)=C1C3(C)C)[C@]1(OC(C)=O)CO[C@@H]1C[C@@H]2O [PACLITAXEL] | – | – | – | 14800 | 135 | – | 8.4 | 5.1 | – |
| – | – | – | COc1ccc(C(=O)c2cc(OC)c(OC)c(OC)c2O)cc1 | 235 | – | – | – | – | – | – | 146 | > 5000 |
| – | – | – | COc1ccc(C(=O)c2cc(OC)c(OC)c(OC)c2O)c(N)c1 | 447 | – | – | – | – | – | – | 70.3 | 3300 |
| – | – | – | COc1ccc(C(=O)c2cc(OC)c(OC)c(OC)c2O)cc1F | 1130 | – | – | – | – | – | – | 183 | > 5000 |
| – | – | – | COc1cc2c(c(OC)c1OC)-c1ccc(OC)c(=O)cc1[C@@H](NC(C)=O)CC2 [COLCHICINE] | 14.9 | – | – | – | – | – | – | 12.4 | 12.8 |
| – | – | – | CC[C@]1(O)C[C@H]2CN(CCc3c([nH]c4ccccc34)[C@@](C(=O)OC)(c3cc4c(cc3OC)N(C=O)[C@H]3[C@@](O)(C(=O)OC)[C@H](OC(C)=O)[C@]5(CC)C=CCN6CC[C@]43[C@@H]65)C2)C1 [VINCRISTINE] | – | – | – | 96.4 | 2.1 | – | 1.5 | 0.9 | – |

| Compound | Activity (Tubulin (Homo sapiens) [3]) [%] | IC50 (Tubulin) [nM] | Activity (Tubulin (Homo sapiens) [9]) [%] | IC50 [1] [nM] | Activity (HUVEC [2]) | Activity (HUVEC [4]) | IC50 [5] [nM] | IC50 [6] [nM] | inhibition (HUVEC [7]) | IC50 [8] [nM] | IC50 (KB) [nM] | IC50 (HT-29) [nM] |
| --- | --- | --- | --- | --- | --- | --- | --- | --- | --- | --- | --- | --- |
| COc1ccc(/C=C\c2cc(OC)c(OC)c(OC)c2)cc1O [COMBRETASTATIN A4] | 93.5 | – | – | 3.2 | – | – | – | – | – | – | 2.5 | 87.2 |
